High-throughput results from PubChem BioAssay.
The full list was thinned out, with hits kept by preference.
IDH1 R132H inh: inhibitors of IDH1 R132H reductase, primary screen, biochemical, plate reader, single point; diaphorase/resazurin fluorescence, 60 min; inhibition, % at 10 µM; 70,000 tested, 0.18% active; AID 624101, 2012; in the data active = inhibition above about 34%; inconclusive = no clear call, values can overlap the other calls; inactive = below about 11%;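 note: 0% = DMSO and 100% = no enzyme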
Target sequence (O75874 whole entry R132H): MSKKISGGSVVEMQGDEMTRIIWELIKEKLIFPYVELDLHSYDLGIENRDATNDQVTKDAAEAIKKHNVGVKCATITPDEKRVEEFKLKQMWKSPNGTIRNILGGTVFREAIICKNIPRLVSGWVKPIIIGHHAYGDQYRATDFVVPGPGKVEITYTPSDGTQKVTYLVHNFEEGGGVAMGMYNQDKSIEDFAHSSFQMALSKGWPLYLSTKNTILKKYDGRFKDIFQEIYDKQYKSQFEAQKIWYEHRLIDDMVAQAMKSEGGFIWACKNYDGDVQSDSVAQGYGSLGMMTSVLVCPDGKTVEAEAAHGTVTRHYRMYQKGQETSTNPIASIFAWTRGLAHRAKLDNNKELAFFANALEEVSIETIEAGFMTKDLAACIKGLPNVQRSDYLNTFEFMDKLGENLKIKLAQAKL
T cruzi growth-1: T. cruzi intracellular proliferation inhibitors, primary screen, cell-based, beta-gal Tulahuen parasites, NIH3T3 host, luminescence; inhibition, % at 8.34 µM; T. cruzi beta-gal in NIH3T3, GalScreen luminescence, 90 h; 77,000 tested, 5.9% active;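 active = mean inhibition above about 93%, with at least 55% of replicates each passing it, limit read from the data, passing the limit was not always enough; inconclusive = only one of those two conditions holds; inactive = neither condition holds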
KDM4C inh: inhibitors of GASC-1 (KDM4C) histone demethylase, primary screen, biochemical, single concentration HTS | 96,000 tested, 0.15% active | inhibition, % at 12.5 µM | GST-KDM4C 2-372, H3K9me3 peptide, LANCE TR-FRET | Lysine-specific demethylase 4C (Homo sapiens), Q9H3R0;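 active = mean replicate inhibition above about 25%, with at least 55% of replicates also reaching it, limit read from the data, passing the limit was not always enough; inconclusive = only one of those two conditions met; inactive = neither condition met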
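material = GST-tagged GASC-1 (JMJD2C) catalytic fragment, aa 2-372 | amount = enzyme final amount 10 nM | medium = HEPES buffer, pH 7.5, plus ascorbate | also added = H3K9me3 peptide substrate, Fe(II), 2-oxoglutarate | dosing = single dose | times = 30 min demethylation and 1 h detection at room temperature | detection = LANCE TR-FRET | read-out basis = Fall in 671/618 emission ratio as inhibition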
T cruzi growth-2: T. cruzi intracellular proliferation inhibitors, confirmation, cell-based, NIH3T3 host, beta-gal parasite, luminescence, cherry-pick; shares compounds with T cruzi growth-1; 5,600 tested, 72% active; inhibition, % at 8.35 µM; T. cruzi beta-gal in NIH3T3, GalScreen luminescence, 90 h;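 active = mean replicate inhibition above about 95% and at least 55% of replicates individually reaching it, limit read from the data; inconclusive = only one of the two criteria is met; inactive = neither criterion is met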
T cruzi growth-3: inhibitors of intracellular T. cruzi replication, confirmation, NIH3T3 host cells, beta-gal parasites, cherry-pick, set 2. shares compounds with T cruzi growth-1. inhibition, % at 2.09 µM. 5,600 tested, 21% active. T. cruzi beta-gal in NIH3T3, GalScreen luminescence, 90 h. AID 651740, 2012;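 active = mean inhibition above about 95%, with at least 55% of replicates also reaching it, limit read from the data; inconclusive = meets just one of the two conditions; inactive = meets neither condition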;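 note: plate controls were neutral control median for no effect and positive control median for full effect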
3T3 cytotox: cytotoxicity in mouse NIH/3T3 fibroblasts, confirmation, cytotoxicity control for T. cruzi proliferation inhibitor project, cell-based, cherry-pick, single point; shares compounds with T cruzi growth-1; NIH/3T3 viability, CellTiter-Glo ATP luminescence, 90 h; cytotoxicity (signal decrease), % at 8.35 µM; 5,600 tested, 14% active; AID 651742, 2012;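 active = mean signal decrease across replicates above about 35% based on untreated-well scatter, with enough replicates individually passing, limit read from the data; inconclusive = no rule stated though some were filed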;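 note: 0% = median of neutral control wells and 100% = median of positive control wells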
NIH3T3 tox 2: NIH/3T3 fibroblast cytotoxicity, confirmation, cytotoxicity control, cell-based, cherry-pick, single point, set 2. shares compounds with T cruzi growth-1. NIH/3T3 viability, CellTiter-Glo ATP luminescence, 90 h. inhibition, % at 24.9 µM. 5,600 tested, 56% active. AID 651744, 2012;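 active = mean loss of cell viability signal at or above a set limit, and enough replicates individually reaching it; inconclusive = meets only the mean limit or only the replicate share; inactive = meets neither condition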;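 note: 0% = median of neutral control wells and 100% = median of positive control wells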
* = called active by the depositor; ? = inconclusive; / = not tested or not shown.

SMILES	IDH1 R132H inh	T cruzi growth-1	KDM4C inh	T cruzi growth-2	T cruzi growth-3	3T3 cytotox	NIH3T3 tox 2
Cc1ccn2cc(-c3cccc(NS(=O)(=O)c4cccc([N+](=O)[O-])c4)c3)nc2c1	0.2	/	/	/	/	/	/
N#C[C@@H]1[C@H](c2ccc(C3=CCCCC3)cc2)[C@H](CO)N1C(=O)NC1CCCCC1	/	107.0*	0.4	103.8*	69.9	29.8	44.3*
C[C@H](CO)N1C[C@H](C)[C@H](CN(C)CC2CCCCC2)OCCCC[C@H](C)Oc2ccc(NC(=O)Nc3ccc(F)cc3)cc2C1=O	5.0	115.5*	0.5	88.6	101.6*	117.7*	102.3*
O=C(NCCc1ccccc1)[C@@H]1[C@@H](CO)[C@@H]2Cn3c(cccc3=O)[C@H]1N2C(=O)C1CCC1	/	?	-1.1	-15.0	11.2	-21.2	0.4
COc1cccc(-c2ccc3c(c2)O[C@H](CN(C)C(=O)C2CC2)[C@@H](C)CN([C@@H](C)CO)S3(=O)=O)c1	/	81.1	-1.4	/	/	/	/
CN(C)CC#Cc1ccc([C@@H]2[C@@H](CO)N3CCCCN(C(=O)CN(C)C)C[C@@H]23)cc1	/	19.3	2.5	/	/	/	/
N#C[C@@H]1[C@@H](c2ccc(C3=CCCCC3)cc2)[C@@H](CO)N1C(=O)c1ccccn1	/	101.6*	1.9	71.7	2.6	-7.2	4.8
O=C(c1ccc(F)cc1)N1CCCCN2[C@H](CO)[C@H](c3ccc(-c4ccc(F)cc4)cc3)[C@H]2C1	/	107.1*	/	103.2*	80.8	31.2	105.5*
COc1ccc(NC(=O)Nc2cccc3c2O[C@H](CN(C)Cc2ccc(Cl)c(Cl)c2)[C@@H](C)CN([C@H](C)CO)C3=O)cc1	/	1.9	-1.3	/	/	/	/
C/C=C1/[C@H](O[C@@H]2O[C@H](CO)[C@@H](O)[C@H](O)[C@H]2O)OC=C(C(=O)OC)[C@H]1CC(=O)OCCc1ccc(O)c(O)c1	19.0	/	/	/	/	/	/
C[C@@H]1CN([C@@H](C)CO)C(=O)c2cc(NC(=O)Nc3cccc4ccccc34)ccc2O[C@@H](C)CCCCO[C@H]1CN(C)C(=O)Nc1cccc2ccccc12	/	7.8	-3.1	/	/	/	/
Cc1ccc(C)c(NC(=O)CN(c2cccc(F)c2)S(C)(=O)=O)c1	-0.2	/	/	/	/	/	/
Cc1ccc(S(=O)(=O)N(C)C[C@@H]2OCCCC[C@@H](C)Oc3ccc(NC(=O)Nc4ccc(F)cc4)cc3C(=O)N([C@H](C)CO)C[C@H]2C)cc1	/	113.8*	-1.4	108.9*	108.7*	-2.9	24.0
C[C@H](CO)N1C[C@H](C)[C@@H](CN(C)Cc2ccc(C(=O)Nc3ccccc3N)cc2)Oc2c(NC(=O)C3CCOCC3)cccc2C1=O	0.6	99.4*	3.8	101.8*	86.7	2.7	4.1
COc1ccc(CNC(=O)Nc2ncc([N+](=O)[O-])s2)cc1	0.6	/	/	/	/	/	/
COc1ccccc1-c1ccc([C@@H]2[C@H]3CN(C(=O)NC4CCCC4)CCCCN3[C@H]2CO)cc1	/	68.2	-0.3	/	/	/	/
C[C@@H]1CCCCO[C@@H](CN(C)C(=O)C2CCCCC2)[C@H](C)CN([C@H](C)CO)C(=O)c2cc(NC(=O)Nc3ccc(F)cc3)ccc2O1	2.8	90.3	-0.4	/	/	/	/
COCC(=O)N1CCCCN2[C@@H](CO)[C@@H](c3ccc(-c4ccc(F)cc4)cc3)[C@@H]2C1	/	79.4	-0.9	/	/	/	/
COc1ccccc1C#Cc1ccc([C@@H]2[C@@H](C#N)N(C(=O)C3CCCCC3)[C@@H]2CO)cc1	/	/	-5.1	/	/	/	/
C[C@H](CO)N1C[C@H](C)[C@@H](CN(C)CC2CCOCC2)Oc2cc(C#Cc3ccccc3F)ccc2S1(=O)=O	1.9	121.6*	2.6	99.3*	103.0*	-25.1	43.3*
CN1c2ccc(C3=CCCCC3)cc2[C@@H]2[C@@H](CCN2C(=O)C2CCOCC2)[C@H]1CO	/	105.4*	15.6	101.8*	73.4	5.3	17.8
CCCSc1nc(NCCO)c2c3c(sc2n1)COC(C)(CC)C3 (centres undefined)	0.1	/	/	/	/	/	/
C[C@@H]1CN([C@H](C)CO)S(=O)(=O)c2ccc(-c3ccc(F)cc3)cc2O[C@@H]1CN(C)C(=O)Nc1ccc(F)cc1	3.3	120.1*	-1.3	106.9*	66.2	6.6	48.7*
O=S(=O)(Cc1ccccc1)N1CCCCN2[C@H](C1)[C@H](c1ccc(-c3cccnc3)cc1)[C@@H]2CO	/	98.2*	1.2	59.6	-6.5	-7.2	-17.4
C[C@@H]1CCCCO[C@@H](CN(C)C(=O)C2CCCCC2)[C@@H](C)CN([C@H](C)CO)C(=O)c2cc(N(C)C)ccc2O1	-2.3	35.3	1.0	/	/	/	/
SMILES	IDH1 R132H inh	T cruzi growth-1	KDM4C inh	T cruzi growth-2	T cruzi growth-3	3T3 cytotox	NIH3T3 tox 2
C[C@H]1CN([C@@H](C)CO)C(=O)c2cc(C#Cc3cccc(F)c3)cnc2O[C@H]1CN(C)C(=O)c1ccccc1F	-0.2	80.4	12.4	/	/	/	/
O=C(C[C@@H]1CC[C@H]2[C@@H](COC[C@@H](O)CN2S(=O)(=O)c2cccc(F)c2)O1)Nc1ccc(-c2ccccc2)cc1	/	91.9	-1.1	/	/	/	/
O=C(CSc1nc2ccccc2c(=O)n1Cc1ccccc1)c1cc2ccccc2o1	0.0	/	/	/	/	/	/
C/C=C/c1ccc([C@@H]2[C@H](CO)N3CCCCN(C(=O)Nc4ccc(F)cc4)C[C@@H]23)cc1	/	58.7	7.8	/	/	/	/
CCCCCCC/C=C/C(=O)CCc1ccc(O)c(OC)c1	6.1	/	/	/	/	/	/
CCCNC(=O)N1[C@@H](C#N)[C@H](c2ccc(C3=CCCCC3)cc2)[C@@H]1CO	/	103.5*	2.1	97.6*	106.8*	20.7	32.8*
C[C@@H]1CN([C@H](C)CO)C(=O)c2cc(/C=C/c3ccccc3)cnc2O[C@H]1CN(C)Cc1ccccc1F	-0.5	87.1*	-1.0	102.6*	?	10.0	103.1*
Cc1ccc(N(C(C)C(=O)Nc2ccc(I)cc2)S(C)(=O)=O)cc1 (centres undefined)	0.0	/	/	/	/	/	/
Cc1ccc(-n2c(SCC(=O)Nc3ccccc3C)nc3nc4c(cc3c2=O)COC(C)(C)C4)cc1	0.5	/	/	/	/	/	/
C[C@@H]1CN([C@@H](C)CO)C(=O)c2cccc(NC(=O)c3cnccn3)c2O[C@H]1CN(C)Cc1ccc(C(=O)Nc2ccccc2N)cc1	-0.1	112.4*	-1.7	106.7*	85.0	33.4	41.9*
O=C(c1ccc(F)cc1)N1CCCCN2[C@H](CO)[C@H](c3ccc(-c4ccc(F)cc4)cc3)[C@@H]2C1	/	104.7*	/	108.1*	51.5	16.8	72.7*
C[C@H](CO)N1C[C@H](C)[C@@H](CN(C)Cc2ccncc2)OCc2ccccc2-c2ccccc2C1=O	13.9	?	1.1	69.0	12.9	-3.1	-7.9
Cc1ccc(C(=O)Nc2sc3c(c2C#N)CCCC3)cc1S(=O)(=O)N1CCOCC1	-0.2	/	/	/	/	/	/
